Source: ChEMBL document CHEMBL2417545, “6-methoxy-7-benzofuranoxy and 6-methoxy-7-indolyloxy analogues of 2-[2-(2,6-Dimethoxyphenoxy)ethyl]aminomethyl-1,4-benzodioxane (WB4101):1 discovery of a potent and selective α1D-adrenoceptor antagonist” (J Med Chem, 2013)

Key:
[1] = molecular target: T1, 5-hydroxytryptamine receptor 1A (Rattus norvegicus, UniProt P19327); experiment: Displacement of [3H]-8-OHDPAT from 5-HT1A receptor in rat hippocampal membranes after 30 mins; assay type: cell membranes, Hippocampus, Membrane
T1 sequence (P19327 whole entry): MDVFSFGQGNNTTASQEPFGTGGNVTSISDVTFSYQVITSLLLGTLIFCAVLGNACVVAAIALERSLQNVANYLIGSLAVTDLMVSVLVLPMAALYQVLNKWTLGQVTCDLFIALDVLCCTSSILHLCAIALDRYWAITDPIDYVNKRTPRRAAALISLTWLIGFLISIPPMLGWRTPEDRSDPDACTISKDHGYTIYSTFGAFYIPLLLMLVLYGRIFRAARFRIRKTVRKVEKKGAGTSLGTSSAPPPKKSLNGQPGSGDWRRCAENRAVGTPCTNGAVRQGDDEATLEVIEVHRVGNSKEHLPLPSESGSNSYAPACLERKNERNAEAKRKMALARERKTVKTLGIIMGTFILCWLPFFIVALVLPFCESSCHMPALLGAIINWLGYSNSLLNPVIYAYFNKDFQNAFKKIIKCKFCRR

Cavia porcellus = organism: Cavia porcellus; experiment: Inverse agonist activity at alpha-1 receptor in guinea pig thoracic aorta assessed as inhibition of calcium-induced increase in resting tension at 10 nM relative to control; assay type: tissue-based
Summary of the method: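 Guinea pig thoracic aortic strips in Krebs at 37 °C, equilibrated 1 h at 1 g tension, then given (−)-noradrenaline 1 μM. Internal Ca²⁺ stores were depleted by repeated agonist in Ca²⁺-free Krebs with 0.1 mM EDTA. After 30 min with antagonist at 10 nM, 1.8 mM Ca²⁺ was added. Read-out: % decrease of Ca²⁺-induced increase in resting tension versus no-agent reference.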

[2] = molecular target: T2, Alpha-1B adrenergic receptor (Homo sapiens, UniProt P35368); experiment: Displacement of [3H]prazosin from human alpha-1B adrenoreceptor expressed in CHO cells after 30 mins; assay type: cell-based
T2 sequence (P35368 whole entry): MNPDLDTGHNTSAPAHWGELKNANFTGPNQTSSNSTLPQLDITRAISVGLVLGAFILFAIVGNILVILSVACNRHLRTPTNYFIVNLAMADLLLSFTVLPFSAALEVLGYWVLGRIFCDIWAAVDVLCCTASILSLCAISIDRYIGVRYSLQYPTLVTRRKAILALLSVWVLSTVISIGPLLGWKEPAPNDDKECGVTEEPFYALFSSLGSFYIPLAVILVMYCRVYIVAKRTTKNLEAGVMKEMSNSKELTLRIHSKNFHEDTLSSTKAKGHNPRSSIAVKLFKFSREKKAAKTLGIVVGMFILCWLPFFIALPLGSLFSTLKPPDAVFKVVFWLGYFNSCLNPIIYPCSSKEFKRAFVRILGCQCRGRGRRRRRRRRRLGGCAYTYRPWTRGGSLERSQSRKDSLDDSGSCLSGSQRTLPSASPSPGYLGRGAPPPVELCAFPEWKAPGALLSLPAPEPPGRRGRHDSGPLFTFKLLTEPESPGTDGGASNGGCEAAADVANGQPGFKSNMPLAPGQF
Summary of the method: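 Membranes from CHO cells expressing each α₁-AR subtype, incubated 30 min at 25 °C in 50 mM Tris HCl pH 7.7 with 10 μM pargyline and 0.1% ascorbic acid, plus 0.5 nM [³H]prazosin and varying test compound concentrations. Nonspecific binding was defined with 1 μM prazosin.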

[3] = molecular target: T3, Adrenergic receptor alpha-2 (Rattus norvegicus, UniProt P22086+P19328+P22909); experiment: Antagonist activity at alpha-2 adrenoreceptor in Sprague-Dawley rat prostatic vas deferens assessed as reversal of clonidine-inhibited twitch responses of field-stimulated prostatic portion of vas deferens after 30 mins by Schild plot analysis; assay type: tissue-based
T3 sequence (P22086 whole entry): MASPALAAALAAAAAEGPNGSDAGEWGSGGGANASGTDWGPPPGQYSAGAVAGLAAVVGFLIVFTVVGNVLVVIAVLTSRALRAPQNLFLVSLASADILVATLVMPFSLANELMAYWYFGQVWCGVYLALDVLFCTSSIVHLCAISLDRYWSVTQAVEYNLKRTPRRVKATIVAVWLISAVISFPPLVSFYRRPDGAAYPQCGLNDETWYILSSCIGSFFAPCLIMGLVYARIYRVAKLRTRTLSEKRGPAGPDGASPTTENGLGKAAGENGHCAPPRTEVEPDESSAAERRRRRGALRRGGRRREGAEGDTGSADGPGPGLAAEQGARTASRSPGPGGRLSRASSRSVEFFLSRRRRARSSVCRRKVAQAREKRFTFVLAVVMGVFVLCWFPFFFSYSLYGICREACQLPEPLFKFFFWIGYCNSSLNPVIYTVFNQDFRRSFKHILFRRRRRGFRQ
T3 sequence (P19328 whole entry): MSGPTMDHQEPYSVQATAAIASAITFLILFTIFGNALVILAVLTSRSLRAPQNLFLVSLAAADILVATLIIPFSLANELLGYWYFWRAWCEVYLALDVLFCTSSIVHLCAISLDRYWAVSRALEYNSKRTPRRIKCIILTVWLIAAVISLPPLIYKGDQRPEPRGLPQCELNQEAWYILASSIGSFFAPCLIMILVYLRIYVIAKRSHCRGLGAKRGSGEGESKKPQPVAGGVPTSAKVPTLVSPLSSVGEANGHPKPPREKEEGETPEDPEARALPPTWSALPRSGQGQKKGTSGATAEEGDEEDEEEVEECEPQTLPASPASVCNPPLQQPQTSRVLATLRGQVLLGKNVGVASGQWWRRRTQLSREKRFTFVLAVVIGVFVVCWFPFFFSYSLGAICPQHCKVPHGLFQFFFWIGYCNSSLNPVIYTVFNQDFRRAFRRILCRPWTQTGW
T3 sequence (P22909 whole entry): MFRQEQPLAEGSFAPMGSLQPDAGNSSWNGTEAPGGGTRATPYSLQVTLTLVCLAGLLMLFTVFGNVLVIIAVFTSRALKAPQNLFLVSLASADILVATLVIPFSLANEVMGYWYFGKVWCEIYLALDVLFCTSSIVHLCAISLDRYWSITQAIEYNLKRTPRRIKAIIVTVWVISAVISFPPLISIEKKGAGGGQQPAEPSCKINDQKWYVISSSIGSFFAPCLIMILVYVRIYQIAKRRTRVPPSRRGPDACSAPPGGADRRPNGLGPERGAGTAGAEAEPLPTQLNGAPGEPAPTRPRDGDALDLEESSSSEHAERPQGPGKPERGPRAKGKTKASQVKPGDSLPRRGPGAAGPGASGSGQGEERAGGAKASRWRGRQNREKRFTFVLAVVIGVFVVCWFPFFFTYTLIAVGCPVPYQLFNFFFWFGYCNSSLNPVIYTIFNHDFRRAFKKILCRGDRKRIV
Summary of the method: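 Prostatic vas deferens in bath with propranolol 1 μM and desipramine 0.01 μM throughout. A cumulative clonidine control curve was run, then a second curve after 30 min antagonist equilibration. pA₂ from Schild plot of log(DR−1) vs log[antagonist], at least three antagonist concentrations, 3−5 repeats each.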

Ki [1] [nM] | Ki [2] [nM] | pA2 [3] | SMILES | inhibition (Cavia porcellus) [%]
2.57 | 28.8 | 6.55 | COc1ccc2ccoc2c1OCCNC[C@H]1COc2ccccc2O1.Cl | 0
339 | 490 | 6.09 | COc1ccc2cc[nH]c2c1OCCNC[C@H]1COc2ccccc2O1 | 25
110 | 35.5 | 6.05 | COc1ccc2c(c1OCCNC[C@H]1COc3ccccc3O1)NCC2.Cl.Cl | 100
46.8 | 21.9 | 6.63 | COc1ccc2c(c1OCCNC[C@H]1COc3ccccc3O1)OCC2.Cl | 0
